According to ChEMBL document CHEMBL3526002, “Tissue distribution and identification of radioactivity components at elimination phase after oral administration of [¹⁴C]CS-1036, an α-amylase inhibitor, to rats” (Drug Metab Dispos, 2013):

Key:
Set-up in all cases: dose 5 mg/kg, dosed compound name [14C]CS-1036, route oral
Conditions in all cases: in vivo
[1] = test system: Aorta; assay: Drug uptake in albino F344/DuCrlCrlj rat aorta at 5 mg/kg, po after 24 hrs by liquid scintillation counting; assay type: ADME, organism-based
[2] = Drug uptake in albino F344/DuCrlCrlj rat epididymis at 5 mg/kg, po after 24 hrs by liquid scintillation counting; assay type: ADME, organism-based
[3] = Drug uptake in albino F344/DuCrlCrlj rat epididymis assessed as ng equivalent of CS-1036 at 5 mg/kg, po after 72 hrs by liquid scintillation counting; assay type: ADME, organism-based
[4] = Drug uptake in albino F344/DuCrlCrlj rat trachea assessed as ng equivalent of CS-1036 at 5 mg/kg, po after 4 hrs by liquid scintillation counting; assay type: ADME, organism-based
[5] = test system: Zone of skin; assay: Drug uptake in albino F344/DuCrlCrlj rat skin at 5 mg/kg, po after 72 hrs by liquid scintillation counting; assay type: ADME, organism-based
[6] = test system: Cerebrum; assay: Drug uptake in albino F344/DuCrlCrlj rat cerebrum assessed as ng equivalent of CS-1036 at 5 mg/kg, po after 336 hrs by liquid scintillation counting; assay type: ADME, organism-based
How it was run: (§1)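 Single oral [14C]CS-1036 at 5 mg/kg was given to male rats (159–167 g; n = 3). Cerebrum was collected after aortic bleeding at 1, 4, 8, 24, 72, 168 or 336 h, weighed, and homogenized in 2 volumes of saline. A 0.5 ml aliquot was solubilized in Soluene-350 and counted by LSC with external-standard correction. Results are in ng equivalent/g tissue from specific activity and sample weight.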

[7] = test system: Thymus; assay: Drug uptake in albino F344/DuCrlCrlj rat thymus at 5 mg/kg, po after 4 hrs by liquid scintillation counting; assay type: ADME, organism-based
[8] = test system: Kidney; assay: Drug uptake in albino F344/DuCrlCrlj rat kidney assessed as ng equivalent of CS-1036 at 5 mg/kg, po after 4 hrs by liquid scintillation counting; assay type: ADME, organism-based
[9] = Drug uptake in albino F344/DuCrlCrlj rat thyroid gland assessed as ng equivalent of CS-1036 at 5 mg/kg, po after 8 hrs by liquid scintillation counting; assay type: ADME, organism-based
[10] = Drug uptake in albino F344/DuCrlCrlj rat brown fat at 5 mg/kg, po after 4 hrs by liquid scintillation counting; assay type: ADME, organism-based, Brown adipose tissue
[11] = test system: Thymus; assay: Drug uptake in albino F344/DuCrlCrlj rat thymus at 5 mg/kg, po after 24 hrs by liquid scintillation counting; assay type: ADME, organism-based
[12] = test system: Liver; assay: Drug uptake in albino F344/DuCrlCrlj rat liver assessed as ng equivalent of CS-1036 at 5 mg/kg, po after 168 hrs by liquid scintillation counting; assay type: ADME, organism-based
[13] = test system: Thymus; assay: Drug uptake in albino F344/DuCrlCrlj rat thymus at 5 mg/kg, po after 168 hrs by liquid scintillation counting; assay type: ADME, organism-based
[14] = test system: Thymus; assay: Drug uptake in albino F344/DuCrlCrlj rat thymus at 5 mg/kg, po after 1 hr by liquid scintillation counting; assay type: ADME, organism-based
[15] = test system: Stomach; assay: Drug uptake in albino F344/DuCrlCrlj rat stomach at 5 mg/kg, po after 168 hrs by liquid scintillation counting; assay type: ADME, organism-based
[16] = Drug uptake in albino F344/DuCrlCrlj rat thyroid gland assessed as ng equivalent of CS-1036 at 5 mg/kg, po after 168 hrs by liquid scintillation counting; assay type: ADME, organism-based
[17] = test system: Aorta; assay: Drug uptake in albino F344/DuCrlCrlj rat aorta assessed as ng equivalent of CS-1036 at 5 mg/kg, po after 8 hrs by liquid scintillation counting; assay type: ADME, organism-based
[18] = test system: Spleen; assay: Drug uptake in albino F344/DuCrlCrlj rat spleen assessed as ng equivalent of CS-1036 at 5 mg/kg, po after 1 hr by liquid scintillation counting; assay type: ADME, organism-based
[19] = test system: Kidney; assay: Drug uptake in albino F344/DuCrlCrlj rat kidney assessed as ng equivalent of CS-1036 at 5 mg/kg, po after 8 hrs by liquid scintillation counting; assay type: ADME, organism-based
[20] = test system: Cerebrum; assay: Drug uptake in albino F344/DuCrlCrlj rat cerebrum assessed as ng equivalent of CS-1036 at 5 mg/kg, po after 1 hr by liquid scintillation counting; assay type: ADME, organism-based; how it was run: as §1
[21] = Drug uptake in albino F344/DuCrlCrlj rat testis assessed as ng equivalent of CS-1036 at 5 mg/kg, po after 336 hrs by liquid scintillation counting; assay type: ADME, organism-based
[22] = test system: Stomach; assay: Drug uptake in albino F344/DuCrlCrlj rat stomach assessed as ng equivalent of CS-1036 at 5 mg/kg, po after 1 hr by liquid scintillation counting; assay type: ADME, organism-based
[23] = Drug uptake in albino F344/DuCrlCrlj rat eyeball at 5 mg/kg, po after 72 hrs by liquid scintillation counting; assay type: ADME, organism-based
[24] = Drug uptake in albino F344/DuCrlCrlj rat skeletal muscle at 5 mg/kg, po after 72 hrs by liquid scintillation counting; assay type: ADME, organism-based, Muscle tissue
[25] = test system: Aorta; assay: Drug uptake in albino F344/DuCrlCrlj rat aorta at 5 mg/kg, po after 4 hrs by liquid scintillation counting; assay type: ADME, organism-based
[26] = test system: Plasma; assay: Drug uptake in albino F344/DuCrlCrlj rat plasma at 5 mg/kg, po after 72 hrs by liquid scintillation counting; assay type: ADME, organism-based
[27] = Drug uptake in albino F344/DuCrlCrlj rat pituitary gland at 5 mg/kg, po after 72 hrs by liquid scintillation counting; assay type: ADME, organism-based
[28] = test system: Harderian gland; assay: Drug uptake in albino F344/DuCrlCrlj rat harderian gland assessed as ng equivalent of CS-1036 at 5 mg/kg, po after 168 hrs by liquid scintillation counting; assay type: ADME, organism-based
[29] = test system: Adrenal gland; assay: Drug uptake in albino F344/DuCrlCrlj rat adrenal gland assessed as ng equivalent of CS-1036 at 5 mg/kg, po after 336 hrs by liquid scintillation counting; assay type: ADME, organism-based
[30] = test system: Plasma; assay: Drug uptake in albino F344/DuCrlCrlj rat plasma assessed as ng equivalent of CS-1036 at 5 mg/kg, po after 168 hrs by liquid scintillation counting; assay type: ADME, organism-based
[31] = test system: Adrenal gland; assay: Drug uptake in albino F344/DuCrlCrlj rat adrenal gland at 5 mg/kg, po after 8 hrs by liquid scintillation counting; assay type: ADME, organism-based
[32] = test system: Large intestine; assay: Drug uptake in albino F344/DuCrlCrlj rat large intestine at 5 mg/kg, po after 4 hrs by liquid scintillation counting; assay type: ADME, organism-based
[33] = Drug uptake in albino F344/DuCrlCrlj rat bone marrow assessed as ng equivalent of CS-1036 at 5 mg/kg, po after 4 hrs by liquid scintillation counting; assay type: ADME, organism-based
[34] = test system: Kidney; assay: Drug uptake in albino F344/DuCrlCrlj rat kidney assessed as ng equivalent of CS-1036 at 5 mg/kg, po after 336 hrs by liquid scintillation counting; assay type: ADME, organism-based
[35] = test system: Pancreas; assay: Drug uptake in albino F344/DuCrlCrlj rat pancreas at 5 mg/kg, po after 4 hrs by liquid scintillation counting; assay type: ADME, organism-based

**Q.** Which results are given for `C[C@H]1O[C@@H](O[C@H]2[C@H](O)[C@@H](O)[C@@H](O[14C@H]3[14C@H](O)[14CH2]N[14C@@H]3[14CH2]O)O[C@@H]2CO)[C@H](O)[C@@H](O)[C@@H]1O`?
**A.** Radiolabel recovery [1]: 35.2 ngequiv/g; Radiolabel recovery [2]: 40.8 ngequiv/g; Radiolabel recovery [3]: 8.3 ngequiv/g; Radiolabel recovery [4]: 10.4 ngequiv/g; Radiolabel recovery [5]: 91.5 ngequiv/g; Radiolabel recovery [6]: 2.36 ngequiv/g; Radiolabel recovery [7]: 22 ngequiv/g; Radiolabel recovery [8]: 173 ngequiv/g; Radiolabel recovery [9]: 57.2 ngequiv/g; Radiolabel recovery [10]: 25.8 ngequiv/g; Radiolabel recovery [11]: 53.3 ngequiv/g; Radiolabel recovery [12]: 9.1 ngequiv/g; Radiolabel recovery [13]: 12 ngequiv/g; Radiolabel recovery [14]: 23.2 ngequiv/g; Radiolabel recovery [15]: 23.9 ngequiv/g; Radiolabel recovery [16]: 29.9 ngequiv/g; Radiolabel recovery [17]: 42.1 ngequiv/g; Radiolabel recovery [18]: 57.2 ngequiv/g; Radiolabel recovery [19]: 1970 ngequiv/g; Radiolabel recovery [20]: 0.23 ngequiv/g; Radiolabel recovery [21]: 2.06 ngequiv/g; Radiolabel recovery [22]: 640 ngequiv/g; Radiolabel recovery [23]: 7.83 ngequiv/g; Radiolabel recovery [24]: 16.5 ngequiv/g; Radiolabel recovery [25]: 23.9 ngequiv/g; Radiolabel recovery [26]: 14.5 ngequiv/ml; Radiolabel recovery [27]: 22.1 ngequiv/g; Radiolabel recovery [28]: 9 ngequiv/g; Radiolabel recovery [29]: 8.2 ngequiv/g; Radiolabel recovery [30]: 1.65 ngequiv/ml; Radiolabel recovery [31]: 66.1 ngequiv/g; Radiolabel recovery [32]: 5930 ngequiv/g; Radiolabel recovery [33]: 7.9 ngequiv/g; Radiolabel recovery [34]: 4.9 ngequiv/g; Radiolabel recovery [35]: 249 ngequiv/g
